PLCg1 inh – blocks human PLC-gamma1 enzyme activity. P19174. purified PLC-gamma1, fluorogenic substrate, fluorescence. inhibition, % at 12.2 µM. 370,000 compounds, 0.84% hits. AID 720700; in the data active means inhibition above about 9.5%
TbMetRS inhib – Trypanosoma brucei MetRS inhibition | AID 624268 | purified T. brucei MetRS, ATP depletion, Kinase-Glo luminescence | 360,000 compounds, 0.4% hits | inhibition, % at 11.9 µM;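 active means inhibition above a per-plate cutoff of the control wells' mean inhibition plus 3 SD, cut at about 5.5% in these data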;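 further: 0% = DMSO wells median and 100% = median of wells with control inhibitor compound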
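Material: parasite MetRS enzyme / Replication: singlicate, one well per compound / Signal: luminescence of leftover ATP / Schedule: 2 h aminoacylation at 25 °C after 15 min preincubation / Medium: HEPES-MgCl2-KCl buffer plus DTT, spermine, BSA, pyrophosphatase / Doses: 11.9 µM single point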
HGIII-sPLA2 inh – Blocks human group III sPLA2 activity; 370,000 compounds, 0.56% hits; QFRET BODIPY PC-A2 liposome hydrolysis, fluorescence; AID 743126; inhibition, % at 12.2 µM;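 active means inhibition above mean plus 3 SD of compounds lying within the high and low control bounds, cut at about 19% in these data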;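 further: 0% = median of test compound wells and 100% = no enzyme DMSO wells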
PLC-beta3 inh – blocks human PLC-beta3 enzyme activity; Q01970; Purified PLC-beta3, fluorogenic substrate, fluorescence; inhibition, % at 12.2 µM; 370,000 compounds, 0.18% hits; AID 720704; in the data active means inhibition above about 11%;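 further: 0% = median of compound wells on plate and 100% = full blocker control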
DAGLB inh – diacylglycerol lipase beta (human) inhibition; Q8NCG7; HEK293T DAGLB membrane lysate, EnzChek fluorogenic substrate; inhibition, % at 5.17 µM; 340,000 compounds, 0.059% hits; AID 504411; in the data active means inhibition above about 34%;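 further: 0% = enzyme with vehicle and 100% = wells lacking enzyme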
Target sequence (Q8NCG7 whole entry, looked up): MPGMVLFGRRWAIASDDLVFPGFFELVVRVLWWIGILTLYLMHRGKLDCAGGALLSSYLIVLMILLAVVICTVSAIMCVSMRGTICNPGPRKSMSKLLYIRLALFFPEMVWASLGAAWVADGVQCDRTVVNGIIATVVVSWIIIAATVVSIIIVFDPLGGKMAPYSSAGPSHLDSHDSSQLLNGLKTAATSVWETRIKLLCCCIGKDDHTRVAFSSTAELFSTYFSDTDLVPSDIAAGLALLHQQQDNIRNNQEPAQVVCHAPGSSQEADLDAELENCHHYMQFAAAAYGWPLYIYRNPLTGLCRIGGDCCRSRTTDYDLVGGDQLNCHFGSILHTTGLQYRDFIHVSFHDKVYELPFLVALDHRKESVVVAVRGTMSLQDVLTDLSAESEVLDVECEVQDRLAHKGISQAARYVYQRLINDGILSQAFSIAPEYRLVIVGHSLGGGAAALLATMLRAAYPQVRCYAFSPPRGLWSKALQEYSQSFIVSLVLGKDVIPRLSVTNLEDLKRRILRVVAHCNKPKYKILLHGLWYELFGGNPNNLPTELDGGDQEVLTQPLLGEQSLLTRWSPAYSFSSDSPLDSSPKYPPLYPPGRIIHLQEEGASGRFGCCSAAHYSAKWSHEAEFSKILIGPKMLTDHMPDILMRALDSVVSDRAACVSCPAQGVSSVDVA
sPLA2 confirm – human GIII-sPLA2 inhibition, confirmation; shares compounds with HGIII-sPLA2 inh; recombinant hGIII-sPLA2, BODIPY PC-A2 QFRET fluorescence; inhibition, % at 12.2 µM; 2,000 compounds, 34% hits; AID 743280;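 active means mean inhibition across triplicates above the hit cutoff set in the earlier primary screen, cut at about 19% in these data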;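 further: 0% = enzyme with DMSO and 100% = DMSO wells lacking enzyme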
535nm interf – counter-screen for HGIII-sPLA2 inhibitors: 535nm fluorescence interference. AID 743282. shares compounds with HGIII-sPLA2 inh. BODIPY FL product fluorescence interference, QFRET. inhibition, % at 12.2 µM. 2,000 compounds, 8.5% hits;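 active means average inhibition above the solvent-only control mean plus 3 SD, cut at about 6% in these data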;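 further: 0% = DMSO with substrate plus product and 100% = DMSO with substrate alone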
* marks the source's active call; other numbers are inactive results; . = no result given. Compounds with a hit are over-represented: about 1.9% of the library has one in this group of screens.

SMILES	PLCg1 inh	TbMetRS inhib	HGIII-sPLA2 inh	PLC-beta3 inh	DAGLB inh	sPLA2 confirm	535nm interf
O=C(CSc1nc2ccccc2[nH]1)N1CCN(c2ccc(F)cc2)CC1	0	1	-6	-2	0	.	.
C=CCN=C1NC(c2ccccc2C(F)(F)F)C(C(=O)OC)=C(C)N1Cc1cccc(C(F)(F)F)c1 (stereo not given)	-4	.	-6	0	.	.	.
CSCCC(NC(=O)c1ccccc1Cl)C(=O)N1CCC1 (stereo not given)	2	0	11	-3	0	.	.
CCC1CCCCN1C(=S)NC(=O)c1cc(S(=O)(=O)N2CCOCC2)ccc1C (stereo not given)	1	0	20*	-7	-4	11	-1
COc1ccc(-c2cc(C(F)(F)F)nc(SCC(=O)NCc3cnn(C)c3C)n2)cc1OC	-263	0	24*	-286	-3	0	-14
O=C(Nc1ccc(COc2ccccc2)cc1)Oc1ccccc1N1CCOCC1	1	0	25*	-8	0	2	-10
CCc1ccccc1NC(=O)NNC(=O)c1ccc2ccccc2c1O	-13	0	12	-29	4	.	.
CCCCn1c(N)c(N(CCOC)C(=O)C2CCN(S(=O)(=O)c3ccc(C)cc3)CC2)c(=O)[nH]c1=O	1	-1	22*	-8	-2	4	-14
CC(C)(C)c1ccccc1NC(=O)Nc1nc(C(N)c2ccccc2Cl)cs1 (stereo not given)	7	-1	20*	-1	.	10	-3
CCCCC(=O)Nc1ccc(C(=O)NNC(=S)NC(=O)c2ccco2)cc1	-1	0	20*	-7	2	24*	-13
COC[C@H]1CCCN1c1ccc2c(c1)O[C@@H]1CCN(C1)S2(=O)=O	-1	.	2	-1	.	.	.
COc1ccc(NC(=O)C(=O)N/N=C/c2cccnc2)c(OC)c1	1	-1	20*	0	-1	4	-7
COC(=O)C1=C(C)N(Cc2ccc(C(F)(F)F)cc2)C(=NCc2ccccc2)NC1c1cccc(Cl)c1 (stereo not given)	8	.	-1	3	.	.	.
CCOC(=S)SCC(=O)Nc1nc(C)c(C)s1	1	-1	19*	-9	0	-3	-8
CC(C)C(NC(=O)c1ccccc1)C(=O)OCC(=O)N1CCCCC1 (stereo not given)	8	0	-5	2	1	.	.
COC(=O)[C@]12C[C@H](CC(=O)NCc3ccc(OC)c(OC)c3)C(=O)N(Cc3ccc4c(c3)OCO4)C1=C[C@H](C(C)C)O[C@@H]2C1CC1	6	.	0	1	.	.	.
COC(=O)[C@H](Cc1c[nH]c2ccccc12)NC(=O)NCc1ccc(OC)c(OC)c1	4	0	-34	-2	2	.	.
N#C/C(=N\Nc1ccccc1)C(N)=S	4	-1	19*	0	-1	33*	-3
c1ccc(-c2cccc(CNc3nc(-c4ccccn4)nnc3-c3ccccc3)c2)cc1	3	.	25*	3	.	0	-36
CC(N)c1csc(Nc2ccc(C(=O)c3ccccc3)cc2)n1 (stereo not given)	-91	0	20*	-126	.	12	-18
CCCn1c(=O)c2c(nc3n2CCN3Cc2ccco2)n(C)c1=O	-1	0	3	-5	-5	.	.
C=CCN1[C@@H](CC(C)C)COc2cc(F)ccc2S1(=O)=O	-1	.	7	0	.	.	.
COc1cc(NC(=S)N2CCN(c3ccccn3)CC2)c(OC)cc1Cl	-4	-1	22*	-4	1	16	-6
COCC(=O)N(C)[C@H]1C[C@H]2c3[nH]c4cccc(-c5cccc(F)c5)c4c3CCN2C(=O)[C@H]1[C@H](C)O	-53	.	-13	-77	.	.	.
CCNc1nc(N)c([N+](=O)[O-])c(Nc2cccc(Cl)c2)n1	4	.	-4	3	.	.	.
CCCCNC(=O)C1CCCN1C(=O)Nc1cccc(C)c1 (stereo not given)	1	.	3	-1	.	.	.
CCOC(=O)c1c(C)[nH]c(C(=O)COC(=O)COc2ccccc2C=O)c1C	4	0	20*	-4	-1	3	-14
CCOc1ccc(NC(=O)CN(C)C(=O)c2cc(C)oc2C)cc1OCC	4	0	10	-10	1	.	.

Screening data as filed in PubChem.
